HCT116 bCat-KO = beta-catenin-lacking colon tumor cell growth suppression | HCT116 beta-catenin knockout viability, CellTiter-Glo, 60 h; active compounds read low | viability, % at 10 µM | hit rate 1.5% among 140,000;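 active means viability at or under a set limit, the compound median less 4 SD, cut at about 6% in these data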;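 further: 0% = Hyamine 1622 control at 20 µM and 100% = untreated cell control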
HCT116 PTEN-null = PTEN-deleted cell growth suppression | HCT116 PTEN-null viability, CellTiter-Glo, 60 h; active compounds read low | viability, % at 10 µM | hit rate 1.2% among 140,000;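 active means viability at or below a set limit, 4 SD under the median of all tested compounds, cut at about 3.7% in these data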;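 further: PTEN knockout HCT116 line with beta catenin targeted HCT116 as companion control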
Autophagy HCS = alters autophagy in cells. calls only at 10 µM (by protocol). hit rate 0.98% among 190,000. MEF GFP-LC3 puncta imaging; test concentration mostly 10 µM. AID 463193;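 active means percentage of spot-positive cells more than 3 SD above its plate mean, without a fluorescence outlier flag or 80% toxicity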;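 further: spot-positive cell cutoff set from DMSO-treated cells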
Lmaj promast = Leishmania major promastigote growth inhibition; inhibition, % at 10 µM; Leishmania major promastigotes, resazurin fluorescence viability; hit rate 9% among 200,000; in the data active means inhibition above about 50%;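 further: promastigotes grown with compound for 44 hours at 28 °C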
Dynein cargo inh = dynein cargo transport inhibition; z-score, hits read low; 3617.4 mouse cells, GR-EGFP nuclear translocation imaging; test concentration mostly 20 µM; stimulated with dexamethasone, 1 µM; active compounds read low; hit rate 0.47% among 220,000;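 active means plate z-score of nuclear minus cytoplasmic receptor signal below a set negative limit, without overly bright fluorescence or cell loss, cut at about -3.5 in these data, passing the limit was not always enough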;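 further: z-score of nuclear minus cytoplasmic ring GR-EGFP intensity difference per well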
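Buffer or medium: tet-free medium with charcoal-stripped serum / Also added: dexamethasone agonist, 1.0 µM final, for 30 min / Timing: induction 48 h, compound 1 h, agonist 30 min / Measured by: high-content fluorescence imaging after fixation / Read-out: nuclear-to-cytoplasmic GR-EGFP distribution per well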
* marks the source's active call; other numbers are inactive results; i = inactive; nt = no result given; + = active, no number. In the library only some 9.2% were active in any assay of this set; here they are far more common.

SMILES	HCT116 bCat-KO	HCT116 PTEN-null	Autophagy HCS	Lmaj promast	Dynein cargo inh
CC(C)C(=O)NC(c1ccccc1Cl)c1c(O)ccc2ccccc12 (stereo not drawn)	76	85	i	99*	-0.41
CCCCNC(=S)NNC(=O)c1ccco1	103	91	i	-8	-1.2
CCOc1ccc(-c2noc(-c3cccnc3)n2)cc1OCC	nt	nt	nt	nt	0.33
CCOC(=O)N1CCN(S(=O)(=O)c2cc(OCC(=O)NC3CCCCC3)c(C)cc2Cl)CC1	83	92	i	64*	-0.24
Cc1ccc(NC(=O)CN2C(=O)NC(C)(c3ccc(Cl)cc3)C2=O)cc1S(=O)(=O)N1CCOCC1 (stereo not drawn)	38	33	i	56*	1.1
O=C1CC(c2ccccc2F)c2cc3c(cc2N1)CCC3 (stereo not drawn)	15	14	i	97*	2.8
Cc1nnsc1C(=O)N/N=C/c1ccc2ccccc2c1O	9	16	i	100*	0.74
CC(C)CCN1CCC(N)=NC1=O	nt	nt	i	-5	0.48
OC(CNC1CCCC1)COc1c(F)cc(Br)cc1F (stereo not drawn)	98	nt	i	93*	3.9
COCc1cc(CN2CCN(Cc3ccsc3)C(CCO)C2)ccc1OC (stereo not drawn)	nt	nt	i	-2	-0.79
CCOC(=O)c1c(NC(=O)c2ccco2)n(C2CCCCC2)c2nc3ccccc3nc12	71	65	i	100*	-1.3
O=C(CC1Sc2ccccc2NC1=O)Nc1ccccc1[N+](=O)[O-] (stereo not drawn)	83	69	i	-2	-0.15
COC(=O)C(C)Nc1cccc(Br)c1 (stereo not drawn)	nt	nt	nt	nt	0.11
CCN1CCCC(OC(=O)c2cc(-c3ccc(C)cc3)nc3ccccc23)C1 (stereo not drawn)	nt	nt	i	84*	1.8
Cc1ccc(S(=O)(=O)CCC(=O)OCc2ccc(Cl)cc2)cc1	95	103	i	55*	-0.49
COC(=O)C1=C(C(=O)OC)C(c2cc(Br)ccc2O)c2sc(=O)[nH]c2S1 (stereo not drawn)	92	98	i	65*	-1.6
O=C(Nc1nnc(COc2ccc(Br)cc2)s1)c1ccco1	nt	nt	nt	nt	-0.97
Cc1cc(N2C(=O)C3C4CC(c5ccccc5)C(C4)C3C2=O)no1 (stereo not drawn)	nt	nt	i	-7	-0.72
Cn1nnnc1SCC(=O)Nc1ccc(Cl)c(S(=O)(=O)N2CCOCC2)c1	nt	nt	nt	nt	-0.2
C=CCn1c(SC)nc2sc3c(c2c1=O)CCc1ccccc1-3	78	73	i	54*	0.62
COc1ccc(Cc2nnc(N/N=C(\C)c3ccccc3)[nH]c2=O)cc1OC	nt	nt	nt	nt	0.22
Cc1ccc(OCC(O)CN2CCN(Cc3ccc4c(c3)OCO4)CC2)cc1C (stereo not drawn)	81	80	i	91*	-0.47
CCc1c(C)[nH]c2nc3ccccc3n2c1=O	94	90	i	94*	0.73
O=C1CCC/C1=C/Nc1ccc(Cl)cc1	nt	nt	i	3	-0.79
CC1=C(C(=O)c2ccccc2)C(c2cn(-c3ccccc3)nc2-c2ccc(Cl)cc2)NC(=S)N1 (stereo not drawn)	69	58	i	100*	0.44
SMILES	HCT116 bCat-KO	HCT116 PTEN-null	Autophagy HCS	Lmaj promast	Dynein cargo inh
COc1ccc(-c2c(C)[nH]n3c(=O)c(Cc4ccccc4)c(C)nc23)cc1	21	17	i	81*	0.21
O=C(/C=C/c1ccc(Cl)cc1Cl)Nc1cccc(S(=O)(=O)NC2=NCCCCC2)c1	79	80	i	51*	-0.72
CC(O)CNCCCOc1cccc(C(F)(F)F)c1 (stereo not drawn)	nt	nt	i	67*	0.014
CCN1CCCC1CNC(=O)C1CCN(C(=O)c2cc3sccc3n2Cc2ccc(F)cc2)CC1 (stereo not drawn)	nt	nt	i	90*	0.3
O=C(NCc1ccc2c(c1)OCO2)C1CCC(=O)N1C1CCCC1 (stereo not drawn)	nt	nt	i	-7	-0.81
O=C(O)c1nc(-c2ccccc2)n(-c2cccc(C(F)(F)F)c2)n1	nt	nt	i	4	0.67
Cc1cc2nc(-c3ccc(SCC(=O)N4CCN(C(=O)c5ccco5)CC4)nc3)[nH]c2cc1C	12	10	i	17	0.036
N#Cc1ccccc1NC(=O)CNc1ccccc1N1CCCCC1	67	77	i	71*	-0.33
Brc1ccccc1-c1csnn1	98	94	i	-6	0.018
